Assay results taken from ChEMBL document CHEMBL4138284, “Biomimetic Stereoselective Sulfa-Michael Addition Leads to Platensimycin and Platencin Sulfur Analogues against Methicillin-Resistant Staphylococcus aureus” (J Nat Prod, 2018).
Values after ≈ are worked out from the molar mass of the structure shown.

What was measured:
Staphylococcus aureus [1] = assay: Antibacterial activity against methicillin-sensitive Staphylococcus aureus isolate 2 incubated overnight by agar dilution method; type: functional
Procedure, shortened: (§1)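 MIC by agar dilution. Strains were grown overnight in LB broth and diluted, then about 10^4 CFU (2 μL spots) were spotted onto LB agar plates containing test compound at 0.5 to 8 μg mL−1 agar. Plates were incubated overnight at 37 °C and inspected for growth. Clinical MSSA and MRSA isolates came from local hospitals.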

Staphylococcus aureus [2] = assay: Antibacterial activity against methicillin-resistant Staphylococcus aureus isolate 11 incubated overnight by agar dilution method; type: functional; procedure, shortened: as §1
Staphylococcus aureus [3] = assay: Antibacterial activity against methicillin-resistant Staphylococcus aureus isolate 7 incubated overnight by agar dilution method; type: functional; procedure, shortened: as §1
[4] = Stability of the compound in PBS at pH 7.1 at 0.1 mg/ml after 16 hrs by HPLC analysis; type: physicochemical; conditions: buffer, pH 7.1, 16 h
Procedure, shortened: (§2)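 Compound at 0.1 mg mL−1 dissolved in 1 mM PBS at the stated pH. Held at 37 °C for 16 h. Remaining compound and retro-Michael reversion products analysed by HPLC.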

Staphylococcus aureus [5] = assay: Antibacterial activity against methicillin-resistant Staphylococcus aureus isolate 8 incubated overnight by agar dilution method; type: functional; procedure, shortened: as §1
Staphylococcus aureus [6] = assay: Antibacterial activity against Staphylococcus aureus ATCC 29213 incubated overnight by agar dilution method; type: functional; procedure, shortened: as §1
Staphylococcus aureus [7] = assay: Antibacterial activity against methicillin-resistant Staphylococcus aureus isolate 5 incubated overnight by agar dilution method; type: functional; procedure, shortened: as §1
Staphylococcus aureus [8] = assay: Antibacterial activity against methicillin-sensitive Staphylococcus aureus isolate 4 incubated overnight by agar dilution method; type: functional; procedure, shortened: as §1
Staphylococcus aureus [9] = assay: Antibacterial activity against methicillin-resistant Staphylococcus aureus isolate 9 incubated overnight by agar dilution method; type: functional; procedure, shortened: as §1
[10] = Stability of the compound in PBS at pH 5.8 at 0.1 mg/ml after 16 hrs by HPLC analysis; type: physicochemical; conditions: buffer, pH 5.8, 16 h; procedure, shortened: as §2
Staphylococcus aureus [11] = assay: Antibacterial activity against methicillin-resistant Staphylococcus aureus isolate 10 incubated overnight by agar dilution method; type: functional; procedure, shortened: as §1
Staphylococcus aureus [12] = assay: Antibacterial activity against methicillin-sensitive Staphylococcus aureus isolate 3 incubated overnight by agar dilution method; type: functional; procedure, shortened: as §1
Staphylococcus aureus [13] = assay: Antibacterial activity against methicillin-sensitive Staphylococcus aureus isolate 1 incubated overnight by agar dilution method; type: functional; procedure, shortened: as §1
Staphylococcus aureus [14] = assay: Antibacterial activity against methicillin-resistant Staphylococcus aureus isolate 6 incubated overnight by agar dilution method; type: functional; procedure, shortened: as §1

SMILES: C[C@]12C[C@]34C[C@@H]1C[C@H](O2)[C@H]3[C@](C)(CCC(=O)Nc1c(O)ccc(C(=O)O)c1O)C(=O)C[C@@H]4SC(=O)c1ccccc1
- MIC (Staphylococcus aureus [1]): 1 µg/mL (≈ 1.73 µM)
- MIC (Staphylococcus aureus [2]): 2 µg/mL (≈ 3.45 µM)
- MIC (Staphylococcus aureus [3]): 2 µg/mL (≈ 3.45 µM)
- Stability [4]: Stable
- MIC (Staphylococcus aureus [5]): 1 µg/mL (≈ 1.73 µM)
- MIC (Staphylococcus aureus [6]): 1 µg/mL (≈ 1.73 µM)
- MIC (Staphylococcus aureus [7]): 2 µg/mL (≈ 3.45 µM)
- MIC (Staphylococcus aureus [8]): 1 µg/mL (≈ 1.73 µM)
- MIC (Staphylococcus aureus [9]): 1 µg/mL (≈ 1.73 µM)
- Stability [10]: Stable
- MIC (Staphylococcus aureus [11]): 1 µg/mL (≈ 1.73 µM)
- MIC (Staphylococcus aureus [12]): 1 µg/mL (≈ 1.73 µM)
- MIC (Staphylococcus aureus [13]): 1 µg/mL (≈ 1.73 µM)
- MIC (Staphylococcus aureus [14]): 1 µg/mL (≈ 1.73 µM)

SMILES: CCS[C@H]1CC(=O)[C@@](C)(CCC(=O)Nc2c(O)ccc(C(=O)O)c2O)[C@@H]2[C@@H]3C[C@H]4C[C@]12C[C@]4(C)O3
- MIC (Staphylococcus aureus [1]): 0.5 µg/mL (≈ 0.993 µM)
- MIC (Staphylococcus aureus [2]): 1 µg/mL (≈ 1.99 µM)
- MIC (Staphylococcus aureus [3]): 1 µg/mL (≈ 1.99 µM)
- Stability [4]: Stable
- MIC (Staphylococcus aureus [5]): 1 µg/mL (≈ 1.99 µM)
- MIC (Staphylococcus aureus [6]): 0.5 µg/mL (≈ 0.993 µM)
- MIC (Staphylococcus aureus [7]): 1 µg/mL (≈ 1.99 µM)
- MIC (Staphylococcus aureus [8]): 1 µg/mL (≈ 1.99 µM)
- MIC (Staphylococcus aureus [9]): 1 µg/mL (≈ 1.99 µM)
- Stability [10]: Stable
- MIC (Staphylococcus aureus [11]): 1 µg/mL (≈ 1.99 µM)
- MIC (Staphylococcus aureus [12]): 1 µg/mL (≈ 1.99 µM)
- MIC (Staphylococcus aureus [13]): 0.5 µg/mL (≈ 0.993 µM)
- MIC (Staphylococcus aureus [14]): 2 µg/mL (≈ 3.97 µM)

SMILES: COc1ccc(C(=O)S[C@H]2CC(=O)[C@@](C)(CCC(=O)Nc3c(O)ccc(C(=O)O)c3O)[C@@H]3[C@@H]4C[C@H]5C[C@]23C[C@]5(C)O4)cc1
- MIC (Staphylococcus aureus [1]): 1 µg/mL (≈ 1.64 µM)
- MIC (Staphylococcus aureus [2]): 2 µg/mL (≈ 3.28 µM)
- MIC (Staphylococcus aureus [3]): 2 µg/mL (≈ 3.28 µM)
- Stability [4]: Stable
- MIC (Staphylococcus aureus [5]): 1 µg/mL (≈ 1.64 µM)
- MIC (Staphylococcus aureus [6]): 1 µg/mL (≈ 1.64 µM)
- MIC (Staphylococcus aureus [7]): 2 µg/mL (≈ 3.28 µM)
- MIC (Staphylococcus aureus [8]): 1 µg/mL (≈ 1.64 µM)
- MIC (Staphylococcus aureus [9]): 1 µg/mL (≈ 1.64 µM)
- Stability [10]: Stable
- MIC (Staphylococcus aureus [11]): 1 µg/mL (≈ 1.64 µM)
- MIC (Staphylococcus aureus [12]): 1 µg/mL (≈ 1.64 µM)
- MIC (Staphylococcus aureus [13]): 1 µg/mL (≈ 1.64 µM)
- MIC (Staphylococcus aureus [14]): 1 µg/mL (≈ 1.64 µM)

SMILES: C=C1C[C@@]23CCC1C[C@@H]2[C@](C)(CCC(=O)Nc1c(O)ccc(C(=O)O)c1O)C(=O)C[C@@H]3SC(C)=O (single isomer, unassigned)
- MIC (Staphylococcus aureus [1]): 1 µg/mL (≈ 1.99 µM)
- MIC (Staphylococcus aureus [2]): 4 µg/mL (≈ 7.97 µM)
- MIC (Staphylococcus aureus [3]): 2 µg/mL (≈ 3.99 µM)
- Stability [4]: Stable
- MIC (Staphylococcus aureus [5]): 2 µg/mL (≈ 3.99 µM)
- MIC (Staphylococcus aureus [6]): 4 µg/mL (≈ 7.97 µM)
- MIC (Staphylococcus aureus [7]): 2 µg/mL (≈ 3.99 µM)
- MIC (Staphylococcus aureus [8]): 1 µg/mL (≈ 1.99 µM)
- MIC (Staphylococcus aureus [9]): 2 µg/mL (≈ 3.99 µM)
- Stability [10]: Stable
- MIC (Staphylococcus aureus [11]): 2 µg/mL (≈ 3.99 µM)
- MIC (Staphylococcus aureus [12]): 1 µg/mL (≈ 1.99 µM)
- MIC (Staphylococcus aureus [13]): 1 µg/mL (≈ 1.99 µM)
- MIC (Staphylococcus aureus [14]): 2 µg/mL (≈ 3.99 µM)

SMILES: C=C1C[C@@]23CCC1C[C@@H]2[C@](C)(CCC(=O)Nc1c(O)ccc(C(=O)O)c1O)C(=O)C[C@@H]3Sc1ccc(C)cc1 (single isomer, unassigned)
- MIC (Staphylococcus aureus [1]): 0.5 µg/mL (≈ 0.91 µM)
- MIC (Staphylococcus aureus [2]): 2 µg/mL (≈ 3.64 µM)
- MIC (Staphylococcus aureus [3]): 2 µg/mL (≈ 3.64 µM)
- MIC (Staphylococcus aureus [5]): 1 µg/mL (≈ 1.82 µM)
- MIC (Staphylococcus aureus [6]): 2 µg/mL (≈ 3.64 µM)
- MIC (Staphylococcus aureus [7]): 2 µg/mL (≈ 3.64 µM)
- MIC (Staphylococcus aureus [8]): 0.5 µg/mL (≈ 0.91 µM)
- MIC (Staphylococcus aureus [9]): 1 µg/mL (≈ 1.82 µM)
- MIC (Staphylococcus aureus [11]): 1 µg/mL (≈ 1.82 µM)
- MIC (Staphylococcus aureus [12]): 0.5 µg/mL (≈ 0.91 µM)
- MIC (Staphylococcus aureus [13]): 1 µg/mL (≈ 1.82 µM)
- MIC (Staphylococcus aureus [14]): 1 µg/mL (≈ 1.82 µM)

SMILES: CC(=O)NC[C@H]1CN(c2ccc(N3CCOCC3)c(F)c2)C(=O)O1 [LINEZOLID]
- MIC (Staphylococcus aureus [1]): 1 µg/mL (≈ 2.96 µM)
- MIC (Staphylococcus aureus [2]): 1 µg/mL (≈ 2.96 µM)
- MIC (Staphylococcus aureus [3]): 1 µg/mL (≈ 2.96 µM)
- MIC (Staphylococcus aureus [5]): 1 µg/mL (≈ 2.96 µM)
- MIC (Staphylococcus aureus [6]): 1 µg/mL (≈ 2.96 µM)
- MIC (Staphylococcus aureus [7]): 1 µg/mL (≈ 2.96 µM)
- MIC (Staphylococcus aureus [8]): 1 µg/mL (≈ 2.96 µM)
- MIC (Staphylococcus aureus [9]): 1 µg/mL (≈ 2.96 µM)
- MIC (Staphylococcus aureus [11]): 1 µg/mL (≈ 2.96 µM)
- MIC (Staphylococcus aureus [12]): 1 µg/mL (≈ 2.96 µM)
- MIC (Staphylococcus aureus [13]): 1 µg/mL (≈ 2.96 µM)
- MIC (Staphylococcus aureus [14]): 1 µg/mL (≈ 2.96 µM)

SMILES: C=C1C[C@@]23C=CC(=O)[C@@](C)(CCC(=O)Nc4c(O)ccc(C(=O)O)c4O)[C@@H]2C[C@@H]1CC3 [PLATENCIN]
- MIC (Staphylococcus aureus [1]): 1 µg/mL (≈ 2.35 µM)
- MIC (Staphylococcus aureus [2]): 1 µg/mL (≈ 2.35 µM)
- MIC (Staphylococcus aureus [3]): 1 µg/mL (≈ 2.35 µM)
- MIC (Staphylococcus aureus [5]): 1 µg/mL (≈ 2.35 µM)
- MIC (Staphylococcus aureus [6]): 1 µg/mL (≈ 2.35 µM)
- MIC (Staphylococcus aureus [7]): 1 µg/mL (≈ 2.35 µM)
- MIC (Staphylococcus aureus [8]): 1 µg/mL (≈ 2.35 µM)
- MIC (Staphylococcus aureus [9]): 1 µg/mL (≈ 2.35 µM)
- MIC (Staphylococcus aureus [11]): 1 µg/mL (≈ 2.35 µM)
- MIC (Staphylococcus aureus [12]): 1 µg/mL (≈ 2.35 µM)
- MIC (Staphylococcus aureus [13]): 1 µg/mL (≈ 2.35 µM)
- MIC (Staphylococcus aureus [14]): 1 µg/mL (≈ 2.35 µM)
